SIAE primary = human SIAE inhibition, primary screen; SIAE FP-Rh probe binding, fluorescence polarization; inhibition, % at 9.66 µM; 370,000 compounds, 0.69% hits;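 active = inhibition above a cutoff: mean of compounds within the control limits plus 3 SD of those, cut at about 17% in these data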
TCR CD3 inh = inhibitors of human TCR-CD3 interaction | TAMRA-labeled TCR probe fluorescence, biochemical | inhibition, % at 9.4 µM | 360,000 compounds, 0.37% hits;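 note: recombinant mutant TCR 2C K166C tagged with TAMRA read by polarization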
HTRA1 inh = inhibitors of human serine peptidase HTRA1; 340,000 compounds, 0.5% hits; Q92743; recombinant HTRA1, FP-rhodamine activity-based probe, fluorescence polarization; inhibition, % at 5.96 µM; in the data active = inhibition above about 36%
Target sequence (Q92743 whole entry, looked up): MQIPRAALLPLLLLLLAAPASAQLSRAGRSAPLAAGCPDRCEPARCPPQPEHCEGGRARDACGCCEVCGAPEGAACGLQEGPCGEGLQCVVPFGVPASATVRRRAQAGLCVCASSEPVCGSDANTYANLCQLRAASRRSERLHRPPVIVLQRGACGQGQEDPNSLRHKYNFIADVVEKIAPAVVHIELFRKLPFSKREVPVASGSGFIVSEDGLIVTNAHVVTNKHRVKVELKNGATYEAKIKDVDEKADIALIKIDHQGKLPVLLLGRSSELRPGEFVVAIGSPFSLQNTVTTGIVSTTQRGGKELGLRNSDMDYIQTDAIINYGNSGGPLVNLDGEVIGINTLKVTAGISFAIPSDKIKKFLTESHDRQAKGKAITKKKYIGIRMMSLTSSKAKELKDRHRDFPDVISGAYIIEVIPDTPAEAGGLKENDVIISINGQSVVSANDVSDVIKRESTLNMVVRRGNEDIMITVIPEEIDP
ABHD4 inh = inhibitors of mouse ABHD4. Q8VD66. inhibition, % at 8.92 µM. purified mABHD4, FP-Rh probe fluorescence polarization. 370,000 compounds, 0.54% hits;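 active = inhibition exceeding the mean over every tested compound plus 3 SD, cut at about 30% in these data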
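system = mouse ABHD4 enzyme, wild type | medium = HEPES pH 7.0, NaCl, Pluronic buffer | also added = FP-Rh probe | incubation = Enzyme–compound pre-incubation 45 min, then probe 60 min, both 25 °C | technique = fluorescence polarization, excitation 525 nm, emission 598 nm, BODIPY TMR filters | controls = S159A mutant high control, sample median low control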
PRMT1 FP inh = PRMT1 (human) inhibition, primary screen; Q99873; recombinant PRMT1, activity-based probe fluorescence polarization; inhibition, % at 2.79 µM; 370,000 compounds, 1.3% hits; AID 652257;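 active = inhibition above about 21% made by adding two undisclosed values, limit read from the data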
BSA TAMRA ctr = counter-screen for TCR-CD3 interaction inhibitors: BSA probe. shares compounds with TCR CD3 inh. 1,200 compounds, 10% hits. inhibition, % at 9.4 µM. TAMRA-labeled BSA probe fluorescence counterscreen. AID 652035; in the data active = inhibition above about 23%
TCR-CD3 inh conf = TCR-CD3 interaction inhibition, confirmation; AID 652036; inhibition, % at 9.4 µM; 1,200 compounds, 48% hits; TAMRA-labeled TCR probe fluorescence binding assay; shares compounds with TCR CD3 inh
A number is an active result; – = inactive; · = no result shown; + = active, no number. Rows were chosen to be rich in hits. Some 2.7% of all compounds tested hit in one or more screens of this group. Cut-off read from the data, not from the text of the source, unless noted: active = inhibition above about 19%; inactive = the rest.

SMILES	SIAE primary	TCR CD3 inh	HTRA1 inh	ABHD4 inh	PRMT1 FP inh	BSA TAMRA ctr	TCR-CD3 inh conf
O=C(O)c1cc(S(=O)(=O)Nc2ccccc2C(=O)O)ccc1O	–	–	–	–	–	·	·
COc1cccc(CNC(=O)[C@H]2CCCN2C(=O)[C@H]2CCCN2C(=O)c2ccc(F)c(C(F)(F)F)c2)c1	–	–	·	–	–	·	·
C[C@H](O)[C@@H]1C(=O)N2CCc3c([nH]c4c(-c5ccccc5)cccc34)[C@@H]2C[C@@H]1N(C)C(=O)/C=C/c1ccccc1	–	–	·	–	–	·	·
Cn1c2ccccc2c(=O)c2c(=O)n(Cc3ccco3)c(-c3ccc(F)cc3)nc21	–	–	–	–	–	·	·
CC(=O)c1cccc(NC(=O)C2C3C=CC(C3)C2C(=O)O)c1 (centres undefined)	–	–	–	–	–	·	·
CCN(C(=O)Cn1nc(C)c([N+](=O)[O-])c1C)c1c(N)n(Cc2ccccc2)c(=O)[nH]c1=O	–	–	–	–	–	·	·
Cc1ccc(NCc2nc3ccccc3n2C)cc1	–	–	–	–	–	·	·
CCCc1cc(=O)oc2cc(OCC(=O)Nc3ccc(S(N)(=O)=O)cc3)ccc12	–	–	–	–	–	·	·
Cc1cc2nc(C3CCCCC3)c(Cc3cccc(F)c3)n2c(C)c1Br	–	–	·	–	–	·	·
COc1ccc(NC(=O)NNC(=O)c2ccc3ccccc3c2O)c(OC)c1	–	42.0	–	–	–	–	31.3
O=C(O)c1cccc(-n2cccc2/C=C2/NC(=O)N(c3ccc(Cl)cc3)C2=O)c1	–	36.0	–	–	32.1	–	31.3
CC1=NN(C(=O)c2ccccc2Cl)C(O)(c2ccccc2)C1 (centres undefined)	–	21	–	–	–	–	–
COc1cccc(S(=O)(=O)NCc2ccc(C(=O)Nc3ccc(Cl)c(Cl)c3)cc2)c1	–	34.5	–	–	–	–	–
CC(=O)c1c(C)[nH]c(C(=O)OCc2nnc(-c3ccc([N+](=O)[O-])cc3)o2)c1C	–	26.5	–	–	24.3	–	–
Cc1ccc(-c2[nH]c3cc(C(=O)NCCCn4ccnc4)ccc3c(=O)c2O)cc1	18	41	–	–	–	–	49
O=C1CC(NCC2CCCO2)C(=O)N1c1ccc(Cl)cc1 (centres undefined)	–	–	–	–	–	·	·
Cc1ccc2c(c1)-c1cc(C)ccc1C2=O	–	–	–	–	–	·	·
CN(C)S(=O)(=O)c1cccc(NC(=S)NNC(=O)c2cc3ccccc3cc2O)c1	–	23	–	–	–	–	–
O=c1ccn2c(n1)SC(c1ccccc1)C2 (centres undefined)	–	–	–	–	–	·	·
COc1cc(/C=N/NC(=O)C(=O)/C=C2\NC(C)(C)Cc3ccccc32)ccc1O	–	26	–	–	–	–	–
Cc1ncc(CO)c2c1Oc1nc(-c3ccccc3)nc(SCC(=O)Nc3cccc(O)c3)c1C2	–	21.4	–	–	–	–	–
C[C@H](O)[C@@H]1C(=O)N2CCc3c([nH]c4cccc(-c5ccccc5)c34)[C@@H]2C[C@@H]1N(C)C(=O)OCc1ccccc1	–	21.1	·	–	–	–	–
Cc1ccc(-c2cc(C(=O)NN3CCOCC3)c3cc(Br)ccc3n2)o1	–	–	–	–	–	·	·
Cc1ccc(C(=O)OCC(=O)Nc2ccc(C(N)=O)cc2)s1	–	+	–	–	–	–	–
COC(=O)C1=C(C)N(Cc2ccccc2C(F)(F)F)C(=NCc2ccc3c(c2)OCO3)NC1c1ccccc1C(F)(F)F (centres undefined)	–	–	·	–	–	·	·
SMILES	SIAE primary	TCR CD3 inh	HTRA1 inh	ABHD4 inh	PRMT1 FP inh	BSA TAMRA ctr	TCR-CD3 inh conf
COc1ccc(C(=O)OCCN2CCN(C3CN(Cc4cn(Cc5cccc(F)c5)nn4)S(=O)(=O)C3)CC2)cc1OC (centres undefined)	–	·	·	–	–	·	·
COc1ccc(NC(=O)c2cc3ccccc3cc2OC)cc1	–	–	–	–	–	·	·
O=C(O)c1ccc(-n2cccc2/C=N\NC(=O)c2cc3cc(Br)ccc3o2)cc1	–	29	–	–	–	–	37
COc1ccc(O)c(/C=N/NC(=O)c2c(C)nnn2-c2nonc2N)c1	–	25.5	–	–	–	–	–
O=C(Nc1cccc(S(=O)(=O)NC2=NCCCCC2)c1)c1cc(-c2ccc(Cl)cc2)nc2ccccc12	–	–	–	–	–	·	·
Cc1ccc(NS(=O)(=O)c2ccc(C(=O)NNC(=O)c3ccccc3O)cc2)cc1	–	20	–	–	–	–	–
COC(=O)[C@@]12CCCCN1[C@H](c1ccc(-c3ccc4c(c3)OCO4)cc1)[C@H]1C(=O)N(C)C(=O)[C@H]12	–	–	–	–	–	·	·
COc1ccc(S(=O)(=O)NCC2CCCN(C(=O)CCSC)C2)cc1 (centres undefined)	–	–	–	–	–	·	·
O=C(NNC(=O)c1cc2ccccc2cc1O)NC1CCCCC1	–	22	–	–	–	–	–
O=C(O)c1nccnc1C(=O)Nc1ccccc1-c1ccccc1	–	–	–	–	–	·	·
CCn1c2ccccc2c2cc(NC(=O)COC(=O)c3ccc(F)cc3Cl)ccc21	–	·	·	–	–	·	·
OC(c1ccc(F)cc1)c1nc(-c2ccncc2)cs1 (centres undefined)	–	46.5	·	–	–	–	–
CCCn1c(CN2CCN(C(=O)OCC)CC2)nc2cc(NC(=O)CC)ccc21	–	–	–	–	–	·	·
COc1ccccc1NS(=O)(=O)c1cc(NC(=O)c2ccc(Cl)nc2)ccc1Cl	–	23	–	–	–	–	–
O=C(CN1C(=O)S/C(=C\c2ccc(O)c([N+](=O)[O-])c2)C1=O)Nc1ccc(N2CCOCC2)cc1	–	–	–	–	–	·	·
CCN(CC)S(=O)(=O)c1ccc(NC(=O)Nc2cccc(C(F)(F)F)c2)cc1	–	81	–	–	–	24	54
Cc1ccccc1-c1nc2sc3c(c2c(=O)n1N)CCCC3	–	–	–	–	–	·	·
O=C(NNC(=O)c1cc2ccccc2cc1O)Nc1ccc(Br)cc1	–	23	–	–	–	–	22
O=C(N/N=C/c1cc(Cl)cc([N+](=O)[O-])c1O)C1CC1	–	21.2	–	–	–	–	–
COc1ccc(NC(=O)NCCc2c[nH]c3ccccc23)c(OC)c1	–	–	–	–	–	·	·
C[C@H](O)[C@@H]1C(=O)N2CCc3c([nH]c4cccc(-c5ccccc5)c34)[C@@H]2C[C@@H]1N(C)C(=O)c1ccccc1	–	–	·	–	–	·	·
Cc1cc(C)nc(NC(=S)N2CCN(c3ncc(C(F)(F)F)cc3Cl)CC2)c1	–	·	·	–	–	·	·
CCOC(=O)c1c(C)nc2sc(C(=O)Nc3ccc(C(C)=O)cc3)c(N)c2c1-c1ccc(OC)cc1	–	24.5	–	–	–	–	–
CCCCOC(=O)c1ccc(NC(=O)CSC2=Nc3ccccc3C3CC=NN23)cc1 (centres undefined)	–	–	–	–	–	·	·
